Values joined by “and” are separate entries in the source; they are usually repeats but may differ in a detail not shown here. Equal entries are not always repeated. “Also recorded” adds a separate entry of the source. Where two headings read alike, the source gives them in different places.
What was measured:
[1] = Plasma pharmacokinetics in patients; assay type: in vivo, human
[2] = Phase I study safety: TEAEs, DLTs, MTD; assay type: in vivo, human; conditions: for MTD: maximum dose evaluated 200 mg twice a day
In short: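 Oral test compound was given at 20-200 mg twice a day or 100-250 mg once daily in 28-day cycles, using pharmacologically guided 3 + 3 escalation. A level was safe with zero DLTs in three or one in six patients. AEs were recorded from consent to 30 days after last dose and investigator-graded by CTCAE v4.03. Safety population: all patients dosed.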

[3] = test system: advanced gastrointestinal stromal tumor (GIST); experiment: Phase I study efficacy, investigator assessed, RECIST version 1.1; assay type: in vivo, human; conditions: 150 mg once daily
In short: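 Patients with advanced GIST after ≥1 prior systemic therapy received oral test compound 150 mg once daily in 28-day cycles, in dose-escalation or expansion. Imaging at screening, after cycles 2, 4 and 6, then every three cycles and at final visit. Responses were investigator-assessed per RECIST 1.1 and confirmed about 28 days later. Intent-to-treat population, grouped by line of therapy.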

[4] = test system: advanced GIST; conditions: cited from earlier work
[5] = test system: PDGFRB; conditions: cited from earlier work
[6] = test system: TIE2; conditions: cited from earlier work
[7] = test system: VEGFR2; conditions: cited from earlier work
[8] = test system: BRAF; conditions: cited from earlier work
[9] = test system: metastatic GIST; conditions: first-line; cited from earlier work
[10] = test system: GIST; conditions: cited from earlier work
[11] = test system: GIST; conditions: cited from earlier work; remark: listed apart in the source
[12] = 150 mg once daily, cycle 1 day 15

For CCn1c(=O)c(-c2cc(NC(=O)Nc3ccccc3)c(F)cc2Br)cc2cnc(N)cc21 [DP-5439], the accumulation [1, 12] was 4.6- to 5.3 fold, the “exposure (AUC) relative to parent ripretinib” value ([1]; 15 days of dosing at 150 mg once daily) was “approximately 129%” and the “exposure (AUC) relative to parent ripretinib” value ([1]; single 150-mg doses) was “approximately 49%”.
In the case of CCn1c(=O)c(-c2cc(NC(=O)Nc3ccccc3)c(F)cc2Br)cc2cnc(NC)cc21 [Ripretinib, 1-[4-bromo-5-[1-ethyl-7-(methylamino)-2-oxo-1,2-dihydro-1,6-naphthyridin-3-yl]-2-fluorophenyl]-3-phenylurea], the DLT ([2]; 100 mg twice a day (n = 12)) is reported as “asymptomatic grade 3 lipase elevation”, the DLT ([2]; 150 mg once daily (n = 12)) is reported as “asymptomatic grade 4 creatine phosphokinase increase” and the DLT ([2]; 200 mg twice a day (n = 7)) is reported as “asymptomatic grade 3 lipase elevation”. The “Alopecia, Total Grades 1–4” value ([2]; GIST, 150 mg once daily) was 88 [62.0%] No. (%) and 88 (62.0%) No. (%), the “Constipation, Total Grades 1–4” value ([2]; GIST, 150 mg once daily) was 56 [39.4%] No. (%) and the “Decreased appetite, Total Grades 1–4” value ([2]; GIST, 150 mg once daily) was 48 [33.8%] No. (%). For the same compound, the “Diarrhea, Total Grades 1–4” value ([2]; GIST, 150 mg once daily) was 47 [33.1%] No. (%), the “Fatigue, Total Grades 1–4” value ([2]; GIST, 150 mg once daily) was 78 [54.9%] No. (%) and the “Lipase increased, Grade 3/4” value ([2]; GIST, 150 mg once daily) was 25 (17.6%) No. (%). The “Myalgia, Total Grades 1–4” value ([2]; GIST, 150 mg once daily) was 69 [48.6%] No. (%), the “Nausea, Total Grades 1–4” value ([2]; GIST, 150 mg once daily) was 65 [45.8%] No. (%) and the “PPES, Total Grades 1–4” value ([2]; GIST, 150 mg once daily) was 62 [43.7%] No. (%). The “TEAEs leading to a dose reduction” value ([2]; GIST, 150 mg once daily) was 26 (18.3%) patients (%), the “TEAEs leading to treatment interruption” value ([2]; GIST, 150 mg once daily) was 77 (54.2%) patients (%) and the “Treatment-emergent SAE: abdominal pain” value ([2]; GIST, 150 mg once daily) was 14 [9.9%] n [%]. The “Treatment-emergent SAE: cancer surgery” value ([2]; GIST, 150 mg once daily) was 7 [4.9%] n [%], the “Treatment-emergent SAE: death” value ([2]; GIST, 150 mg once daily) was 11 [7.7%] n [%] and the “Treatment-emergent SAE: sepsis” value ([2]; GIST, 150 mg once daily) was 6 [4.2%] n [%]. The “patients who discontinued study treatment because of PPES” value ([2]; GIST, 150 mg once daily) was “no patients”, the “Any TEAE” value ([2]; GIST, 150 mg once daily, total) was 142 (100%) No. (%) and the “Any TEAE, grade 3 and 4” value ([2]; all patients) was 173 (67.1%) No. (%). For the same compound, the “Any TEAE, grade All” value ([2]; all patients) was 257 (99.6%) No. (%), the “TEAEs leading to a dose reduction” value ([2]; all patients) was 38 (14.7%) patients (%) and the “TEAEs leading to treatment interruption” value ([2]; all patients) was 127 (49.2%) patients (%). For the same compound, the “Treatment-emergent SAE: abdominal pain” value ([2]; all patients) was 17 [6.6%] n [%], the “Treatment-emergent SAE: cancer surgery” value ([2]; all patients) was 10 [3.9%] n [%] and the “Treatment-emergent SAE: death” value ([2]; all patients) was 16 [6.2%] n [%]. The “Treatment-emergent SAE: dyspnea” value ([2]; all patients) was 8 [3.1%] n [%], the “discontinued study treatment secondary to a drug-related TEAE” value ([2]; all patients) was 16 (6.2%) patients (%) and the “treatment-emergent serious adverse event (SAE)” value ([2]; all patients) was 137 (53.1%) patients (%). For the same compound, the DLTs reported ([2]; dose-escalation phase) was “Three”, the “patients at each dose level who experienced a DLT” value ([2]; dose-escalation phase) was less than 33% and the RP2D ([2]; in vivo) was 150 mg once daily. The MTD [2] was “no maximum tolerated dose was reached”, the MTD ([2]; listed as ripretinib) was “not reached; also recorded: No MTD was reached” and the “Duration of response, median (95% CI)” value ([3]; fourth line or greater) was 17.5 months. For the same compound, the “ORR (95% CI)” value ([3]; fourth line or greater) was 7.2%, the “PFS, median (95% CI)” value ([3]; fourth line or greater) was 5.5 months and the “probability of PFS at 12 months” value ([3]; fourth line or greater) was 21.2%. The “Duration of response, median (95% CI)” value ([3]; second line) was 18.4 months, the “ORR (95% CI)” value ([3]; second line) was 19.4% and the “PFS, median (95% CI)” value ([3]; second line) was 10.7 months. For the same compound, the “probability of PFS at 12 months” value ([3]; second line) was 33.5%, the “ORR (95% CI)” value ([3]; third line) was 14.3% and the “PFS, median (95% CI)” value ([3]; third line) was 8.3 months. The “probability of PFS at 12 months” value ([3]; third line) was 29.2%, the “Duration of response, median (95% CI)” value ([3]; total) was 18.4 months and the “ORR (95% CI)” value ([3]; total) was 11.3%. The “Cmax higher compared with cycle 1 day 1” value [1, 12] was 61%, the “accumulation on the basis of AUC0-12h” value ([1]; 150 mg once daily, cycle 1 day 15 vs day 1) was 66% and the Tmax ([1]; human, plasma, oral, time to Tmax, single doses, fasting, cycle 1 day 1) was 2 to 10 h. For the same compound, the “CV% for Cmax and AUC0-24h” value ([1]; single doses with PK data for at least 10 patients) was 35%-60%, the mPFS [4] was 6.3 month and the inhibition in vitro [5] was “inhibits”. The inhibition in vitro [6] was “inhibits”, the inhibition in vitro [7] was “inhibits” and the inhibition in vitro [8] was “inhibits”.
In the case of Cc1ccc(NC(=O)c2ccc(CN3CCN(C)CC3)cc2)cc1Nc1nccc(-c2cccnc2)n1 [imatinib], the mPFS [9] is given as 1.7-2 years.
In the case of CNC(=O)c1cc(Oc2ccc(NC(=O)Nc3ccc(Cl)c(C(F)(F)F)c3)c(F)c2)ccn1 [regorafenib], the “syndromes such as PPES, grade 3” value [10] is given as 19.7% and the mPFS ([10]; third-line) is given as roughly 4.8 months.
For CCN(CC)CCNC(=O)c1c(C)[nH]c(/C=C2\C(=O)Nc3ccc(F)cc32)c1C [sunitinib], the “syndromes such as PPES, grade 3” value [11] is given as 4% and the mPFS ([11]; second-line) is given as “approximately 5.6 months”.
